Converted amounts (≈) assume the structure as drawn.
Legend:
Bacillus pumilus [1] = assay: Antibacterial activity against penicillin-susceptible Bacillus pumilus CMCC 63202 assessed as bacterial growth inhibition by broth dilution method; assay type: functional; details: time 24 hrs
Outline: (§1)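 Broth microdilution in Mueller Hinton broth. A 0.5 McFarland suspension was diluted tenfold, giving an inoculum of 1.5 × 10⁷ cfu/mL. This was added to 2-fold serial compound dilutions from […]. Plates were incubated aerobically at 37 °C for 24 h. MIC was the lowest concentration with no visible turbidity.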

Bacillus subtilis [2] = assay: Antibacterial activity against penicillin-susceptible Bacillus subtilis ATCC 9372 assessed as bacterial growth inhibition incubated for 24 hrs by CLSI protocol based broth microdilution method; assay type: functional
Escherichia coli = assay: Antibacterial activity against penicillin-susceptible Escherichia coli ATCC 25922 assessed as inhibition of bacterial growth measured by broth microdilution method; assay type: functional; details: time 24 hrs; outline: as §1
[3] = tested on: Staphylococcus epidermidis; assay: Antibacterial activity against penicillin-resistant Staphylococcus epidermidis assessed as inhibition of bacterial growth measured by broth microdilution method; assay type: functional; details: time 24 hrs
Streptococcus pyogenes [4] = assay: Antibacterial activity against erythromycin-resistant Streptococcus pyogenes 2 assessed as bacterial growth inhibition incubated for 24 hrs by CLSI protocol based broth microdilution method; assay type: functional
Bacillus subtilis [5] = assay: Bactericidal activity against penicillin-susceptible Bacillus subtilis ATCC 9372 measured after 24 hrs by CLSI protocol based method; assay type: functional
Outline: (§2)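 MBC followed on from the 24 h broth microdilution MIC plates. Aliquots from clear wells were spread on tryptic soy agar and incubated aerobically at 37 °C for 24 h. MBC was the minimum concentration giving no colonies.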

Streptococcus pyogenes [6] = assay: Antibacterial activity against erythromycin-susceptible Streptococcus pyogenes clinical isolate 1 assessed as bacterial growth inhibition incubated for 24 hrs by CLSI protocol based broth microdilution method; assay type: functional
Pseudomonas aeruginosa = assay: Antibacterial activity against penicillin-susceptible Pseudomonas aeruginosa ATCC27853 assessed as bacterial growth inhibition incubated for 24 hrs by CLSI protocol based broth microdilution method; assay type: functional
Staphylococcus aureus [7] = assay: Bactericidal activity against penicillin-resistant Staphylococcus aureus measured after 24 hrs by CLSI protocol based method; assay type: functional
Outline: (§3)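 MBC after broth microdilution. After 24 h, aliquots from clear wells were plated on tryptic soy agar and incubated aerobically 24 h at 37 °C. MBC was the lowest concentration giving no colonies.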

Staphylococcus aureus [8] = assay: Antibacterial activity against methicillin-resistant Staphylococcus aureus ATCC 43300 assessed as inhibition of bacterial growth by broth microdilution method; assay type: functional; details: time 24 hrs
Outline: (§4)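 Broth microdilution MIC. A 0.5 McFarland suspension was diluted 10-fold and added at 1.5 × 10⁷ cfu/mL to 2-fold dilutions (0.125–64) in Mueller Hinton broth. Incubated aerobically 24 h at 37 °C. MIC was the lowest concentration with no visible turbidity.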

Enterococcus faecium [9] = assay: Antibacterial activity against vancomycin-resistant Enterococcus faecium ATCC 51559 assessed as bacterial growth inhibition incubated for 24 hrs by CLSI protocol based broth microdilution method; details: ATCC 51559, 24 h
Staphylococcus aureus [10] = assay: Antibacterial activity against erythromycin-susceptible Staphylococcus aureus ATCC 25923 assessed as bacterial growth inhibition incubated for 24 hrs by CLSI protocol based broth microdilution method; assay type: functional
Staphylococcus aureus [11] = assay: Antibacterial activity against Staphylococcus aureus assessed as inhibition of bacterial growth measured by broth microdilution method; assay type: functional; details: time 24 hrs; outline: as §1
Enterococcus faecium [12] = assay: Antibacterial activity against vancomycin-susceptible Enterococcus faecium ATCC19434 assessed as bacterial growth inhibition incubated for 24 hrs by CLSI protocol based broth microdilution method; details: ATCC19434, 24 h
Enterococcus faecalis [13] = assay: Antibacterial activity against vancomycin-resistant Enterococcus faecalis ATCC 51299 assessed as bacterial growth inhibition incubated for 24 hrs by CLSI protocol based broth microdilution method; assay type: functional
Staphylococcus aureus [14] = assay: Antibacterial activity against penicillin-resistant Staphylococcus aureus assessed as inhibition of bacterial growth measured by broth microdilution method; assay type: functional; details: time 24 hrs; outline: as §4
Enterococcus faecalis [15] = assay: Antibacterial activity against vancomycin-susceptible Enterococcus faecalis ATCC 29212 assessed as bacterial growth inhibition incubated for 24 hrs by CLSI protocol based broth microdilution method; assay type: functional
[16] = tested on: Staphylococcus epidermidis; assay: Bactericidal activity against penicillin-resistant Staphylococcus epidermidis measured after 24 hrs by CLSI protocol based method; assay type: functional; outline: as §3
Bacillus subtilis [17] = assay: Ratio of MBC to MIC against penicillin-susceptible Bacillus subtilis ATCC 9372; assay type: functional
Outline: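 Ratio of MBC to MIC, both measured by broth microdilution in MH broth (37 °C, 24 h); MBC was scored by subculturing clear wells onto tryptic soy agar for 24 h. Following CLSI, a ratio of 4 or less counts as bactericidal.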

Bacillus pumilus [18] = assay: Bactericidal activity against penicillin-susceptible Bacillus pumilus CMCC 63202 measured after 24 hrs by CLSI protocol based method; assay type: functional; outline: as §2
Staphylococcus aureus [19] = assay: Ratio of MBC to MIC against erythromycin-susceptible Staphylococcus aureus ATCC 25923; assay type: functional
Outline: (§5)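 MBC/MIC ratio from the broth microdilution MIC (24 h, 37 °C, MH broth) and the MBC (clear wells subcultured on tryptic soy agar, 24 h). A ratio ≤4 is read as bactericidal per CLSI.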

Staphylococcus aureus [20] = assay: Bactericidal activity against methicillin-resistant Staphylococcus aureus ATCC 43300 measured after 24 hrs by CLSI protocol based method; assay type: functional; outline: as §3
[21] = target: T1, Cell division protein FtsZ (Bacillus subtilis, UniProt A5Z1V5); assay: Inhibition of FtsZ in Bacillus subtilis assessed as disruption of Z ring formation
T1 sequence (A5Z1V5 whole entry): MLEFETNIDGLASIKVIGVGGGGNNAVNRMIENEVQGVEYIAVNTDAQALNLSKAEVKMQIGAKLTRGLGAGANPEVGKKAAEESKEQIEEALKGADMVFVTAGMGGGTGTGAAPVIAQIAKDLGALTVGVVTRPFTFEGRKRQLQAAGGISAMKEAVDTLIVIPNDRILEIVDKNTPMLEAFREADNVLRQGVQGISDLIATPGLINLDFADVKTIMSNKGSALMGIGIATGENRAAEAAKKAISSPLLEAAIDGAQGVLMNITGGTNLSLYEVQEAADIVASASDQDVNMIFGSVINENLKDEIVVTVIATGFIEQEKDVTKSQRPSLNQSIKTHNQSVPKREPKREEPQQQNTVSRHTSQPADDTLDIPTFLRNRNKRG

Staphylococcus aureus [22] = assay: Ratio of MBC to MIC against penicillin-resistant Staphylococcus aureus; assay type: functional; outline: as §5
[23] = target: T2, Cell division protein FtsZ (Escherichia coli K-12, UniProt P0A9A6); assay: Inhibition of FtsZ in Escherichia coli assessed as disruption of Z ring formation
T2 sequence (P0A9A6 whole entry): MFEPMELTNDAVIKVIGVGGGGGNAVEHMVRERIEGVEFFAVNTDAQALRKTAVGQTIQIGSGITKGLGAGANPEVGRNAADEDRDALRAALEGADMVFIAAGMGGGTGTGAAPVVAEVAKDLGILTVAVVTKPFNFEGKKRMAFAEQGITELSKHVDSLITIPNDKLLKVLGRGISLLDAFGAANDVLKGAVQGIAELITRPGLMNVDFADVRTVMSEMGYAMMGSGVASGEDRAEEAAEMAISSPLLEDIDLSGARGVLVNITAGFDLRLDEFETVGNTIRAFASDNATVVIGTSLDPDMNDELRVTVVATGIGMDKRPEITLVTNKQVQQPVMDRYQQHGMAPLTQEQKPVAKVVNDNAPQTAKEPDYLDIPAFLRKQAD

Staphylococcus aureus [24] = assay: Bactericidal activity against erythromycin-susceptible Staphylococcus aureus ATCC 25923 measured after 24 hrs by CLSI protocol based method; assay type: functional; outline: as §3
[25] = tested on: Staphylococcus epidermidis; assay: Ratio of MBC to MIC against penicillin-resistant Staphylococcus epidermidis; assay type: functional; outline: as §5
Bacillus pumilus [26] = assay: Ratio of MBC to MIC against penicillin-susceptible Bacillus pumilus CMCC 63202; assay type: functional; outline: as §5

Row | Compound | MIC (Bacillus pumilus [1]) [µg/mL] | MIC (Bacillus subtilis [2]) [µg/mL] | MIC (Escherichia coli) [µg/mL] | MIC [3] [µg/mL] | MIC (Streptococcus pyogenes [4]) [µg/mL] | MIC (Streptococcus pyogenes [6]) [µg/mL] | MIC (Pseudomonas aeruginosa) [µg/mL] | MIC (Staphylococcus aureus [8]) [µg/mL] | MIC (Enterococcus faecium [9]) [µg/mL] | MIC (Staphylococcus aureus [10]) [µg/mL] | MIC (Staphylococcus aureus [11]) [µg/mL] | MIC (Enterococcus faecium [12]) [µg/mL] | MIC (Enterococcus faecalis [13]) [µg/mL] | MIC (Staphylococcus aureus [14]) [µg/mL] | MIC (Enterococcus faecalis [15]) [µg/mL] | also measured
1 | CC(=O)NC[C@H]1CN(c2ccc(N3CCOCC3)c(F)c2)C(=O)O1 [LINEZOLID] | 2 (≈ 5.93 µM) | 0.5 (≈ 1.48 µM) | > 64 | 4 (≈ 11.9 µM) | 1 (≈ 2.96 µM) | 1 (≈ 2.96 µM) | > 64 | – | – | – | – | – | – | – | – | MBC (Bacillus subtilis [5]): 64 µg/mL (≈ 190 µM); MBC (Staphylococcus aureus [7]): 16 µg/mL (≈ 47.4 µM)
2 | CCCCc1ccc(-c2c3ccccc3[n+](C)c3ccccc23)cc1.[I-] | 1 | 0.5 | 64 | 2 | 2 | 1 | > 64 | 2 | 2 | 0.03 | < 0.125 | 4 | 4 | 8 | 4 | –
3 | CCc1ccc(C#Cc2c3ccccc3[n+](C)c3ccccc23)cc1.[I-] | 2 | 2 | > 64 | 8 | 4 | 4 | > 64 | 2 | 4 | 2 | 2 | 4 | 8 | 4 | 2 | –
4 | C[n+]1c2ccccc2c(/C=C/c2ccc(Cl)cc2Cl)c2ccccc21.[I-] | 2 | 0.5 | 32 | 2 | 0.5 | 0.25 | > 64 | 1 | 4 | 0.5 | 1 | 4 | 8 | 2 | 2 | –
5 | C[n+]1cc2c3c(ccc2c2ccc4cc5c(cc4c21)OCO5)OCO3.[Cl-] [SANGUINARIUM CHLORIDE] | 4 | 4 | 32 | 8 | 2 | 2 | > 64 | 8 | 32 | 4 | 8 | 64 | 32 | 16 | 16 | MIC [16]: 64 µg/mL; Ratio (Bacillus subtilis [17]): 16; MBC (Bacillus pumilus [18]): > 64 µg/mL; Ratio (Staphylococcus aureus [19]): >32; MBC (Staphylococcus aureus [20]): > 64 µg/mL; IC50 [21]: 2.72 µM; Ratio (Staphylococcus aureus [22]): 8; MBC (Bacillus subtilis [5]): 64 µg/mL; MBC (Staphylococcus aureus [7]): 128 µg/mL; IC50 [23]: 12.5 µM; MBC (Staphylococcus aureus [24]): > 64 µg/mL; Ratio [25]: 64; Ratio (Bacillus pumilus [26]): >64
6 | Cc1cccc(C#Cc2c3ccccc3[n+](C)c3ccccc23)c1.[I-] | 2 | 2 | > 64 | 4 | 4 | 4 | > 64 | 2 | 4 | 2 | 2 | 8 | 8 | 2 | 4 | –
7 | C[n+]1c2ccccc2c(-c2ccc(-c3ccccc3)cc2)c2ccccc21.[I-] | 1 | 1 | 64 | 2 | 1 | 0.5 | > 64 | 16 | 2 | 0.125 | 0.25 | 4 | 4 | 8 | 4 | –

Source: ChEMBL document CHEMBL4837210 (Eur J Med Chem, 2021)
